The pIC50 is the IC50 on a negative log10 scale, so that one unit is a factor of ten. Higher therefore signals a small IC50.

IC50 and Ratio IC50 data for 16 compounds are collected here from ChEMBL document CHEMBL3352006, “Further evaluation of novel structural modifications to scaffolds that engender PLD isoform selective inhibition” (Bioorg Med Chem Lett, 2014).

pIC50: −log10 of the molar value.

One test deals with T1, Phospholipase D1 (Homo sapiens, UniProt Q13393).
T1 sequence (Q13393 whole entry): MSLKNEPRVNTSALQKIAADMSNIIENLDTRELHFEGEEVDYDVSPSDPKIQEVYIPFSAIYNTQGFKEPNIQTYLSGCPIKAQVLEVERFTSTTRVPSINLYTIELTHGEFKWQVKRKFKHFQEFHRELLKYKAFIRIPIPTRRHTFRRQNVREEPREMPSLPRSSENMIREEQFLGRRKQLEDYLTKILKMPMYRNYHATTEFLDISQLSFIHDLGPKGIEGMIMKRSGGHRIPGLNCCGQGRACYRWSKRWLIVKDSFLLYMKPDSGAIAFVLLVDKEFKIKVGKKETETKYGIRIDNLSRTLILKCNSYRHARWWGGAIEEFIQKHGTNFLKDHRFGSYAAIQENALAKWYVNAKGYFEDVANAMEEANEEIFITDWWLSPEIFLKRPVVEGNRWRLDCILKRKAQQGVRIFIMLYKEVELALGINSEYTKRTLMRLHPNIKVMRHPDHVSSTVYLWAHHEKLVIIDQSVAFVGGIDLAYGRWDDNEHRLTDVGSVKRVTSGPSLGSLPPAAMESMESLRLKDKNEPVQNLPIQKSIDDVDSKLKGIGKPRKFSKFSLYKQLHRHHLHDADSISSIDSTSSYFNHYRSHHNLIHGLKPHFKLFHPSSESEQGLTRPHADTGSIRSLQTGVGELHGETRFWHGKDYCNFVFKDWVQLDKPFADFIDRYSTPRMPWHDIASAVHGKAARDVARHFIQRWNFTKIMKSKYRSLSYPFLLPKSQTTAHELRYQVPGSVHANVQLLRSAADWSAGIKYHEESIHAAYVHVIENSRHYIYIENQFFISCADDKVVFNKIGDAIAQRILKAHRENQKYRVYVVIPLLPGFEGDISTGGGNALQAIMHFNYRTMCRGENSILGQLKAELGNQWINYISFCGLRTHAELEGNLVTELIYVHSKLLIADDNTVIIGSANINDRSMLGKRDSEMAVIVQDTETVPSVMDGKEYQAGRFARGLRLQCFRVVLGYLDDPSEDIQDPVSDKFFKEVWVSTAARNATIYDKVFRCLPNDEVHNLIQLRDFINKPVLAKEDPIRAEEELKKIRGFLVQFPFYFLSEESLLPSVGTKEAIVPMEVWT
The test is described as follows: Inhibition of PLD1 (unknown origin) expressed in human Calu1 cells by cell-based assay. On the set-up: species or system Calu-1.

Test [1] has as its system Calu-1. The test is described as follows: Selectivity ratio of IC50 for PLD1 (unknown origin) expressed in human Calu1 cells to IC50 for PLD2 (unknown origin) expressed in HEK293-gfp cells. Format: cell-based.
The target of the next test is Phospholipase D2 (Homo sapiens, UniProt O14939). The test is described as follows: Inhibition of PLD2 (unknown origin) expressed in HEK293-gfp cells by cell-based assay. The method, boiled down:
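Cellular assay in HEK293-gfp PLD2 cells; each IC50 determined in triplicate.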

In test [2] the test system is Calu-1. Briefly: Selectivity ratio of IC50 for PLD2 (unknown origin) expressed in HEK293-gfp cells to IC50 for PLD1 (unknown origin) expressed in human Calu1 cells. Format: cell-based. The gist of the method:
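Both IC50s come from cellular assays. PLD1 was measured in Calu-1 cells and PLD2 in HEK293-gfp PLD2 cells. Each IC50 was determined in triplicate. The value is the PLD2 IC50 divided by the PLD1 IC50.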

The next test has as its target D(2) dopamine receptor (Homo sapiens, UniProt P14416). Briefly: Inhibition of dopamine D2 receptor (unknown origin).

Phospholipase D2, sequence (O14939 whole entry): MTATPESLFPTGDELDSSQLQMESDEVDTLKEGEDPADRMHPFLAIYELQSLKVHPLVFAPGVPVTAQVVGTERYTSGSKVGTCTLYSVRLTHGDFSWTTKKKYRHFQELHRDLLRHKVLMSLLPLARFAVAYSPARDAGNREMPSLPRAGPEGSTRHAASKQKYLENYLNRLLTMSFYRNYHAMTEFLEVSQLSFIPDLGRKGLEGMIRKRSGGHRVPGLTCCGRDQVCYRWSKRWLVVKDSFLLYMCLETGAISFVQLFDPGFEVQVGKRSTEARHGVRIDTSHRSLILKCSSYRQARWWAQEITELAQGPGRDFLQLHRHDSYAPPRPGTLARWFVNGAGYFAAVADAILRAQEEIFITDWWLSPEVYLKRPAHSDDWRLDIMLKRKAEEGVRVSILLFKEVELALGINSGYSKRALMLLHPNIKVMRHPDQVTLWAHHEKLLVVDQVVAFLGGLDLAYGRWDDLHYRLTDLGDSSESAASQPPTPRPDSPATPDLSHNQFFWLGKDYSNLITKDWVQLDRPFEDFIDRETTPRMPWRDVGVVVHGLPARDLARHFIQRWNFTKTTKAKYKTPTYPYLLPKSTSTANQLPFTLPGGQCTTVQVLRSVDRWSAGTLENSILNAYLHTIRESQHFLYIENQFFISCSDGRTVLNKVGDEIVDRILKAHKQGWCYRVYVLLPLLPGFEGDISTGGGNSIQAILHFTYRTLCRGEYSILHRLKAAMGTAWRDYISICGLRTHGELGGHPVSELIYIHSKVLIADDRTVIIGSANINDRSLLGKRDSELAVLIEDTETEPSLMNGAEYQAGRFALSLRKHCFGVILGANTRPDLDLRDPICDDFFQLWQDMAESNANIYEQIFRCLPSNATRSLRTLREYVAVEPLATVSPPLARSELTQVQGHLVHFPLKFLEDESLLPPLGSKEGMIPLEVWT
D(2) dopamine receptor, sequence (P14416 whole entry): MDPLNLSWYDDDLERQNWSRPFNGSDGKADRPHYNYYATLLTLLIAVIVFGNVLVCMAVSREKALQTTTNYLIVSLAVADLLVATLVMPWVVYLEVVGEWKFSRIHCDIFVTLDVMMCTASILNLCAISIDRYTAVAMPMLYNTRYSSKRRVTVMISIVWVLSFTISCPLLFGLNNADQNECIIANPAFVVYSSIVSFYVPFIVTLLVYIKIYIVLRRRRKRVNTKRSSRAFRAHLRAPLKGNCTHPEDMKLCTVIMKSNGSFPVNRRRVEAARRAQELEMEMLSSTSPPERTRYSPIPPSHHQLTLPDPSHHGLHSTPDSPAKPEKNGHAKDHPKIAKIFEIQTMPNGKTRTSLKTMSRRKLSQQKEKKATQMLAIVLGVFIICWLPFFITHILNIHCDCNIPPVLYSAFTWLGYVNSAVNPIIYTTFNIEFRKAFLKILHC

On to `CC(CNC(=O)c1ccc(F)cc1)N1CCC2(CC1)C(=O)NCN2c1ccccc1` (racemic), for which the pIC50 against Phospholipase D1 was 5.83; at Phospholipase D2, 6.54. For the same compound, the Ratio IC50 in the test with Calu-1 [1] is 5.
As for `O=C(NCCN1CC2CC(n3c(=O)[nH]c4ccccc43)CC2C1)c1ccc(Br)cc1` (stereo not drawn), at Phospholipase D1, the pIC50 is 6.33. Moreover, the Ratio IC50 in the test on Calu-1 [2] turned out to be 5.5.
Take `O=C(NCCN1CC2CC(n3c(=O)[nH]c4ccccc43)CC2C1)[C@@H]1C[C@H]1c1ccccc1` (relative stereo): the pIC50 was 5.97 against Phospholipase D1 and 6.94 on Phospholipase D2.
For the compound `CC1CC(n2c(=O)[nH]c3ccccc32)CCN1CCNC(=O)[C@@H]1C[C@H]1c1ccccc1` (relative stereo), on Phospholipase D1, the pIC50 is 6.94. In addition, in the test with Calu-1 [2], the Ratio IC50 is 24.
As to `O=C(NCCN1CC2CC(n3c(=O)[nH]c4ccccc43)CC2C1)c1ccc2ccccc2c1` (stereo not drawn), the pIC50 at Phospholipase D1 was 6.61. For the same compound, the Ratio IC50 in the test on Calu-1 [2] amounted to 7.3.
Regarding `CC(CNC(=O)c1ccc(Br)cc1)N1CCC2(CC1)C(=O)NCN2c1ccccc1` (racemic), the pIC50 at Phospholipase D1 is 6.64; at Phospholipase D2 it was 6.92. Also, in the test on Calu-1 [1], the Ratio IC50 turned out to be 2.
Regarding `O=C(NCCN1CC2CC(n3c(=O)[nH]c4ccccc43)CC2C1)c1ccc(F)cc1` (stereo not drawn), the pIC50 is 6.06 at Phospholipase D1 and 5.45 at Phospholipase D2. For the same compound, the Ratio IC50 in the test with Calu-1 [2] came out at 4.
For `CC1CC(n2c(=O)[nH]c3ccccc32)CCN1CCNC(=O)c1ccc(F)cc1` (stereo not drawn), the pIC50 against Phospholipase D1 was 6.20. Besides, the Ratio IC50 in the test with Calu-1 [2] turned out to be 11.5.
Consider `CC(CNC(=O)c1ccc(F)c(F)c1)N1CCC2(CC1)C(=O)NCN2c1ccccc1` (racemic), for which the negative logarithm of the IC50 (pIC50) at Phospholipase D1 is 5.97; at Phospholipase D2, 7.77. Moreover, the Ratio IC50 with Calu-1 [1] is 63.
As for `CC(CNC(=O)c1ccc2ccccc2c1)N1CCC2(CC1)C(=O)NCN2c1ccccc1` (racemic), the pIC50 is 6.50 on Phospholipase D1 and 7.19 on Phospholipase D2. Besides, in the test with Calu-1 [1], the Ratio IC50 is 5.
Consider `CC(CNC(=O)c1cc2cc(F)ccc2[nH]1)N1CCC2(CC1)C(=O)NCN2c1ccccc1` (racemic), for which the pIC50 against Phospholipase D1 is 7.46; against Phospholipase D2, 7.74. The Ratio IC50 in the test on Calu-1 [1] came to 2.
Consider `CC(CNC(=O)c1cc2ccccc2[nH]1)N1CCC2(CC1)C(=O)NCN2c1ccccc1` (racemic), for which the pIC50 on Phospholipase D1 was 7.68; at Phospholipase D2, 8.22. Also, the Ratio IC50 with Calu-1 [1] was 3.
With `O=C(NCCN1CC2CC(n3c(=O)[nH]c4ccccc43)CC2C1)c1ccc(F)c(F)c1` (stereo not drawn), the pIC50 against Phospholipase D1 is 6.09; against Phospholipase D2, 5.49. The Ratio IC50 in the test on Calu-1 [2] was determined as 3.9.
For `O=C(NCCN1CC2CC(n3c(=O)[nH]c4ccccc43)CC2C1)c1cc2ccccc2[nH]1` (stereo not drawn), the pIC50 was 7.14 at Phospholipase D1 and 6.66 against Phospholipase D2. Also, the Ratio IC50 in the test on Calu-1 [2] is 3.
Take `O=C(NCCN1CCC(n2c(=O)[nH]c3ccccc32)C(F)C1)c1ccc(F)c(F)c1` (stereo not drawn): the values for the pIC50 on Phospholipase D1 and against D(2) dopamine receptor were 7.68 and < 5.00, respectively. Further, the Ratio IC50 in the test on Calu-1 [2] was 4.7.
With `O=C(NCCN1CC2CC(n3c(=O)[nH]c4ccccc43)CC2C1)c1cc2cc(F)ccc2[nH]1` (stereo not drawn), the pIC50 against Phospholipase D1 was 6.64; at Phospholipase D2, 5.91. Besides, the Ratio IC50 in the test on Calu-1 [2] came out at 5.4.
